Tests used:
[1] = biological target: T1, Dihydropteroate synthase (Bacillus anthracis) (UniProt Q81VW8); experiment: Inhibition of Bacillus anthracis DHPS expressed in Escherichia coli BL21 (DE3) at 500 uM after 30 mins
T1 sequence (whole entry): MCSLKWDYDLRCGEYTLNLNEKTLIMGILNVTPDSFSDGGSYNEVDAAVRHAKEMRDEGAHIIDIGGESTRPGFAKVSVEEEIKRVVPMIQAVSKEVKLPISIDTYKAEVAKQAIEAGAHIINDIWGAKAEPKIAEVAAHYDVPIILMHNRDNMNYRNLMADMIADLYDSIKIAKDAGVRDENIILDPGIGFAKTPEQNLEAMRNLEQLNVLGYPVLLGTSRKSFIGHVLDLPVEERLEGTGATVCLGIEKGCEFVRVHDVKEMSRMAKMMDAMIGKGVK
Summary of the method: (§1)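 Reaction held 5 μM 14C pABA, 10 μM enzymatically prepared dihydropterin diphosphate, 10 mM MgCl2, 2% DMSO, 50 mM HEPES pH 7.6, 10 ng DHPS. Product was separated by PEI-cellulose TLC and quantified by phosphorimaging as percent inhibition.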

Dihydropteroate synthase [2] = biological target: T2, Dihydropteroate synthase (Bacillus anthracis, UniProt Q81VW8); experiment: Binding affinity to Bacillus anthracis DHPS expressed in Escherichia coli BL21 (DE3) after 30 mins by isothermal titration calorimetry
T2 sequence (Q81VW8 whole entry): T1 sequence (whole entry)
Summary of the method: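 ITC at 25 °C in 40 mM HEPES, 4 mM MgCl2, pH 7.6; 5% DMSO added to the buffer for the inhibitor titration. Protein was dialyzed against 50 mM HEPES, 5 mM MgCl2, pH 7.6. Nineteen injections of 500 μM ligand went into 20 μM DHPS. Kd was fitted to a one-site binding model.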

[3] = biological target: T1, Dihydropteroate synthase (Bacillus anthracis); experiment: Inhibition of Bacillus anthracis DHPS expressed in Escherichia coli BL21 (DE3) at 250 uM after 30 mins; summary of the method: as §1
Dihydropteroate synthase [4] = biological target: T2, Dihydropteroate synthase; experiment: Inhibition of Bacillus anthracis DHPS expressed in Escherichia coli BL21 (DE3) after 30 mins
Summary of the method: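 Radiometric assay at 37 °C for 30 min: 5 μM 14C pABA, 10 μM enzymatically prepared dihydropterin diphosphate, 10 mM MgCl2, 2% DMSO, 50 mM HEPES pH 7.6, 5 ng DHPS, over a range of inhibitor concentrations. The reaction was stopped with acetic acid on ice. 14C dihydropteroate was separated from pABA by PEI-cellulose TLC and quantified by phosphorimaging. IC50 was obtained by curve fitting.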

SMILES: Nc1nc(NCCCOc2ccc(C(=O)O)cc2)c(N=O)c(=O)[nH]1
- inhibition [1]: 79%

SMILES: Nc1ccc(C(=O)O)cc1 [AMINOBENZOIC ACID]
- Kd (Dihydropteroate synthase [2]): 5.62 µM

SMILES: CN1CC(C(=O)O)=Nc2c1nc(N)[nH]c2=O
- inhibition [3]: 93%
- IC50 (Dihydropteroate synthase [4]): 32.4 µM
- Kd (Dihydropteroate synthase [2]): 5.26 µM

SMILES: Nc1nc2ncc(C(=O)O)nc2c(=O)[nH]1
- inhibition [1]: 37%

SMILES: Nc1nc(N)c([N+](=O)[O-])c(=O)[nH]1
- inhibition [3]: 80%
- IC50 (Dihydropteroate synthase [4]): 109 µM

SMILES: Nc1ncc(Oc2ccccc2)c(=O)[nH]1
- inhibition [1]: 37%

SMILES: Nc1nc2[nH]c(S)nc2c(=O)[nH]1
- inhibition [3]: 0%

SMILES: Nc1nc2nc3c(nc2c(=O)[nH]1)CCCC3
- inhibition [1]: 31%

SMILES: Nc1nc2c(c(=O)[nH]1)N=C(CCNc1ccc(C(=O)O)cc1)CN2
- inhibition [1]: 100%
- IC50 (Dihydropteroate synthase [4]): 25.9 µM

SMILES: Nc1ccc2nc(CCc3nc4ccc(N)cc4[nH]3)[nH]c2c1
- inhibition [1]: 62%

SMILES: Cn1c(=O)c2nc(C(=O)O)c(=O)[nH]c2n(C)c1=O
- inhibition [1]: 33%

SMILES: CC(C(=O)O)c1nn(C)c2nc(N)[nH]c(=O)c2c1=O (centres undefined)
- inhibition [1]: 97%
- IC50 (Dihydropteroate synthase [4]): 19.8 µM

SMILES: Cc1cc(/C=C2/C(=O)N=C(O)N=C2O)c(C)n1C
- inhibition [1]: 35%

SMILES: Nc1nnc(N)c2[nH]cnc12
- inhibition [1]: 32%
- IC50 (Dihydropteroate synthase [4]): > 500 µM

SMILES: Nc1nc(N)c(N=O)c(=O)[nH]1
- inhibition [3]: 81%
- IC50 (Dihydropteroate synthase [4]): 8 µM

SMILES: NC(=O)c1nc[nH]c1C(N)=O
- inhibition [1]: 32%

SMILES: CNc1nc(N)[nH]c(=O)c1[N+](=O)[O-]
- inhibition [1]: 53%

SMILES: Nc1nc2ncc(CCNc3ccc(C(=O)O)cc3)nc2c(=O)[nH]1
- inhibition [1]: 76%
- IC50 (Dihydropteroate synthase [4]): 87.1 µM

SMILES: Nc1nc2[nH]c(=O)c(C(=O)O)nc2c(=O)[nH]1
- inhibition [1]: 70%
- IC50 (Dihydropteroate synthase [4]): 269 µM

SMILES: CN1CC(CC(C)(C)O)=Nc2c1nc(N)[nH]c2=O
- inhibition [1]: 54%
- IC50 (Dihydropteroate synthase [4]): 215 µM

SMILES: CC1CNc2nc(N)[nH]c(=O)c2N1 (centres undefined)
- inhibition [1]: 67%

SMILES: CN1CC=Nc2c1nc(N)[nH]c2=O
- inhibition [1]: 76%
- IC50 (Dihydropteroate synthase [4]): 86.7 µM

SMILES: Cn1c(=O)c2nc(C=O)c(=O)[nH]c2n(C)c1=O
- inhibition [1]: 44%
